Results published in publication PMC3068229 (Biochemistry, 2011).
Values belong to the molecule of their own block, whether it stands above or below them.

Experiments:
annexin A1 [1] = biological target: T1, annexin A1 (Mus musculus, UniProt P10107); assay: SPR, carbohydrates flowed over annexin A1 immobilized on NTA chips; format: binding; settings: annexin A1 1 µM immobilized
T1 sequence (P10107 1-346): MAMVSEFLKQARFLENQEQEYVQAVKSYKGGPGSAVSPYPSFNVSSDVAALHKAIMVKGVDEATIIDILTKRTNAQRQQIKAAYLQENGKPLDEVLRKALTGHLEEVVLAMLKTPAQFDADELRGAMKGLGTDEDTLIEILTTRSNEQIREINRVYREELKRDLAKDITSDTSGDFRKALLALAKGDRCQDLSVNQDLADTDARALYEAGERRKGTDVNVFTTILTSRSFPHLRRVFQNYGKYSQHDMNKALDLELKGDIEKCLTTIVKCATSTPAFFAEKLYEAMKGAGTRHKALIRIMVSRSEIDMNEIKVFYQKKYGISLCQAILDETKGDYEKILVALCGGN
Procedure, shortened: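 The NTA chip was primed with 500 μM NiCl2 in HBS-EP running buffer (10 mM HEPES pH 7.4, 150 mM NaCl, 50 μM EDTA, 0.05% Tween-20), then His-tagged mouse annexin A1 (1 μM) was captured. Test glycans, either free glycosaminoglycans or polyacrylamide-coupled glycans at 5 or 50 μg/mL, or buffer alone, were injected for 3 min in HBS-N with 1 mM CaCl2 and 1 mM MgCl2. After dissociation, the chip was regenerated with 35 mM EDTA.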

annexin A1 [2] = biological target: T1, annexin A1; assay: Glycan array; format: binding; settings: annexin A1-His 0.2 mg/ml, 2 mM CaCl2, 2 mM MgCl2, fluorescence (RFU)
Procedure, shortened: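 Recombinant full-length mouse annexin A1 with a C-terminal His6 tag was expressed in E. coli BL21(DE3) with 1 mM IPTG induction, purified on Ni-NTA and dialysed into 20 mM Tris pH 7.9 with 250 mM NaCl. The array was probed with 0.2 mg/mL protein in TBS-CM (pH 7.4) containing 1% BSA and 0.05% Tween-20, for 60 min at room temperature in a humid chamber. Read-out was mean RFU of 6 replicates after dropping the highest and lowest values.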

Glycosaminoglycan binding to annexin A1 immobilized on NTA SPR chip (annexin A1 [1]; glycosaminoglycans 5 or 50 µg/mL): bound less well
Molecule: CO[C@H]1O[C@H](COS(=O)(=O)O)[C@@H](O[C@@H]2O[C@@H](C(=O)O)[C@@H](O[C@H]3O[C@H](COS(=O)(=O)O)[C@@H](O[C@@H]4O[C@H](C(=O)O)[C@@H](O[C@H]5O[C@H](COS(=O)(=O)O)[C@@H](O)[C@H](O)[C@H]5NS(=O)(=O)O)[C@H](O)[C@H]4O)[C@H](OS(=O)(=O)O)[C@H]3NS(=O)(=O)O)[C@H](O)[C@H]2OS(=O)(=O)O)[C@H](O)[C@H]1NS(=O)(=O)O [arixtra, fondaparinux sodium]

Annexin A1 binding on glycan array (annexin A1 [2]): among the best recognized glycans
Molecule: O=C[C@H](O)[C@@H](O)[C@H](O)[C@H](O)C(=O)O [glucuronic acid]

Binding to annexin A1 immobilized on NTA SPR chip (annexin A1 [1]; carbohydrate flowed over): did not interact
Molecule: LacNAc

Annexin A1 binding on glycan array (annexin A1 [2]): strongest binder
Annexin A1 binding on glycan array (annexin A1 [2]; listed as [3OSO3^− ][6OSO3^−]Galβ1-4[6OSO3^−]GlcNAcβ): best binder
Molecule: [3OSO3^−][6OSO3^−]Galβ1-4[6OSO3^−]GlcNAcβ-Sp0 [compound 26]
